# Measured values as given in ChEMBL document CHEMBL1148178, “Dicranin, an antimicrobial and 15-lipoxygenase inhibitor from the moss Dicranum scoparium” (1993).
# Active and inactive are the calls of the source. No cut-off for these calls is given here.
# How the values were obtained:
# [1] = test system: Geobacillus stearothermophilus; experiment: Antibacterial activity against Bacillus stearothermophilus NCA 1518 after 24 hrs by disk diffusion assay; assay type: functional, organism-based
# Method in brief: (§1)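 Sterile 6 mm filter-paper disc bearing sample set in the centre of a Petri dish of 15 ml plate count agar. Overlaid with 3 ml soft nutrient agar (nutrient broth + 0.7% agar) seeded with 1% of a 16–18 h culture of the test strain. Read-out is the diameter of the growth-free zone around the disc.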
# Bacillus cereus = experiment: Antibacterial activity against Bacillus cereus NCIB 3329 after 24 hrs by disk diffusion assay; assay type: functional, organism-based; method in brief: as §1
# Bacillus subtilis = experiment: Antibacterial activity against Bacillus subtilis NCIB 3610 after 24 hrs by disk diffusion assay; assay type: functional, organism-based; method in brief: as §1
# Enterococcus faecalis = experiment: Antibacterial activity against Streptococcus faecalis NCIB 775 after 24 hrs by disk diffusion assay; assay type: functional, organism-based; method in brief: as §1
# Escherichia coli = experiment: Antibacterial activity against Escherichia coli B74-1 after 24 hrs by disk diffusion assay; assay type: functional, organism-based; method in brief: as §1
# Salmonella typhimurium = experiment: Antibacterial activity against Salmonella Typhimurium NCIB 10248 after 24 hrs by disk diffusion assay; assay type: functional, organism-based; details: Salmonella enterica subsp. enterica serovar Typhimurium; method in brief: as §1
# Pseudomonas aeruginosa = experiment: Antibacterial activity against Pseudomonas aeruginosa ATCC 10145 after 24 hrs by disk diffusion assay; assay type: functional, organism-based; method in brief: as §1
# Pseudomonas putida = experiment: Antibacterial activity against Pseudomonas putida T-AQ 18/YF18 after 24 hrs by disk diffusion assay; assay type: functional, organism-based; method in brief: as §1
# Staphylococcus aureus = experiment: Antibacterial activity against Staphylococcus aureus T-AQ 49/YF29 after 24 hrs by disk diffusion assay; assay type: functional, organism-based; method in brief: as §1
# Glycine max = experiment: Inhibition of soybean 15-LOX at 4 uM
# Method in brief: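 15-lipoxygenase assay run by a literature method with arachidonic acid (40 μM) as substrate.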
Structure (SMILES),Activity [1],Activity (Bacillus cereus),Activity (Bacillus subtilis),Activity (Enterococcus faecalis),Activity (Escherichia coli),Activity (Salmonella typhimurium),Activity (Pseudomonas aeruginosa),Activity (Pseudomonas putida),Activity (Staphylococcus aureus),inhibition (Glycine max) [%]
CC/C=C\C/C=C\C/C=C\C/C=C\CCCCC(=O)O,Active,Active,Active,Active,Active,Active,Active,Active,Active,–
CCCCCC#CCC#CCC#CCC#CCCCC(=O)O,–,–,–,–,–,–,–,–,–,95
